Data taken from ChEMBL document CHEMBL3870311, “Synthesis and biological evaluation of C1-O-substituted-3-(3-butylamino-2-hydroxy-propoxy)-xanthen-9-one as topoisomerase IIα catalytic inhibitors” (Eur J Med Chem, 2016).
Active and inactive are the calls of the source. No cut-off for these calls is given here.

What was measured:
[1] = biological target: T1, DNA topoisomerase 2-alpha (Homo sapiens, UniProt P11388); test: Poisoning activity at topoisomerase-2 alpha in human T47D cells assessed as induction of DNA damage by measuring comet formation at 5 to 10 uM after 24 hrs by SYBR Green staining based inverted fluorescence microscopic analysis; format: cell-based
Outline: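 Alkaline comet assay: T47D cells seeded in six-well plates, treated at ~70% confluence with 5 or 10 µM compound for 24 h, trypsinized, embedded in low-melting agarose. Lysis 30 min at 4 °C, alkaline unwinding (pH>13) 30 min, electrophoresis 20 min at 15 V, SYBR Green stain; imaged by inverted fluorescence microscopy, percent DNA in tail quantified.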

[2] = Cytotoxicity against human HCT15 cells assessed as reduction in cell growth after 72 hrs by CCK8 assay; format: functional, cell-based; settings: HCT-15, 72 h
Outline: (§1)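 Cells (2~4 x 10^4 per well) seeded overnight in media with 10% FBS, 37 °C, 5% CO₂, then exposed to graded compound concentrations for 72 h. CCK-8 solution added for a further 4 h; absorbance read at 450 nm. IC₅₀ from four-parameter logistic fit; adriamycin, etoposide and camptothecin as positive controls.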

[3] = biological target: T1, DNA topoisomerase 2-alpha; test: Inhibition of human topoisomerase-2 alpha at 20 uM using supercoiled pBR322 DNA as substrate after 30 mins by agarose gel electrophoresis relative to control
[4] = Cytotoxicity against human T47D cells assessed as reduction in cell growth after 72 hrs by CCK8 assay; format: functional, cell-based; outline: as §1
[5] = Cytotoxicity against human NCI-N87 cells assessed as reduction in cell growth after 72 hrs by CCK8 assay; format: functional, cell-based; settings: NCI-N87, 72 h; outline: as §1
[6] = biological target: T1, DNA topoisomerase 2-alpha; test: Poisoning activity at human topoisomerase-2 alpha assessed as stabilization of enzyme-pBR322 DNA cleavage complex by measuring linear DNA formation at 100 uM after 30 mins by agarose gel electrophoresis; settings: 0.5 h
[7] = Cytotoxicity against human HeLa cells assessed as reduction in cell growth after 72 hrs by CCK8 assay; format: functional, cell-based; outline: as §1
[8] = biological target: T1, DNA topoisomerase 2-alpha; test: Inhibition of topoisomerase-2 alpha catalytic activity in human T47D cells assessed as increase in free topoisomerase-2 alpha level at 50 uM after 2 hrs by Western blot method; format: cell-based
Outline: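 T47D cells (2 x 10^5 per well) seeded overnight, treated 2 h at 37 °C with 50 µM compound or etoposide in serum-free RPMI. Harvested cells washed in PBS, lysed in 62.5 mM Tris-HCl pH 6.8, 1 mM EDTA, 2% SDS with sonication; cleared supernatant run on 10% SDS-PAGE and free topo IIα detected by Western blot.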

[9] = biological target: T1, DNA topoisomerase 2-alpha; test: Inhibition of human topoisomerase-2 alpha at 100 uM using supercoiled pBR322 DNA as substrate after 30 mins by agarose gel electrophoresis method relative to control

T1 sequence (P11388 whole entry): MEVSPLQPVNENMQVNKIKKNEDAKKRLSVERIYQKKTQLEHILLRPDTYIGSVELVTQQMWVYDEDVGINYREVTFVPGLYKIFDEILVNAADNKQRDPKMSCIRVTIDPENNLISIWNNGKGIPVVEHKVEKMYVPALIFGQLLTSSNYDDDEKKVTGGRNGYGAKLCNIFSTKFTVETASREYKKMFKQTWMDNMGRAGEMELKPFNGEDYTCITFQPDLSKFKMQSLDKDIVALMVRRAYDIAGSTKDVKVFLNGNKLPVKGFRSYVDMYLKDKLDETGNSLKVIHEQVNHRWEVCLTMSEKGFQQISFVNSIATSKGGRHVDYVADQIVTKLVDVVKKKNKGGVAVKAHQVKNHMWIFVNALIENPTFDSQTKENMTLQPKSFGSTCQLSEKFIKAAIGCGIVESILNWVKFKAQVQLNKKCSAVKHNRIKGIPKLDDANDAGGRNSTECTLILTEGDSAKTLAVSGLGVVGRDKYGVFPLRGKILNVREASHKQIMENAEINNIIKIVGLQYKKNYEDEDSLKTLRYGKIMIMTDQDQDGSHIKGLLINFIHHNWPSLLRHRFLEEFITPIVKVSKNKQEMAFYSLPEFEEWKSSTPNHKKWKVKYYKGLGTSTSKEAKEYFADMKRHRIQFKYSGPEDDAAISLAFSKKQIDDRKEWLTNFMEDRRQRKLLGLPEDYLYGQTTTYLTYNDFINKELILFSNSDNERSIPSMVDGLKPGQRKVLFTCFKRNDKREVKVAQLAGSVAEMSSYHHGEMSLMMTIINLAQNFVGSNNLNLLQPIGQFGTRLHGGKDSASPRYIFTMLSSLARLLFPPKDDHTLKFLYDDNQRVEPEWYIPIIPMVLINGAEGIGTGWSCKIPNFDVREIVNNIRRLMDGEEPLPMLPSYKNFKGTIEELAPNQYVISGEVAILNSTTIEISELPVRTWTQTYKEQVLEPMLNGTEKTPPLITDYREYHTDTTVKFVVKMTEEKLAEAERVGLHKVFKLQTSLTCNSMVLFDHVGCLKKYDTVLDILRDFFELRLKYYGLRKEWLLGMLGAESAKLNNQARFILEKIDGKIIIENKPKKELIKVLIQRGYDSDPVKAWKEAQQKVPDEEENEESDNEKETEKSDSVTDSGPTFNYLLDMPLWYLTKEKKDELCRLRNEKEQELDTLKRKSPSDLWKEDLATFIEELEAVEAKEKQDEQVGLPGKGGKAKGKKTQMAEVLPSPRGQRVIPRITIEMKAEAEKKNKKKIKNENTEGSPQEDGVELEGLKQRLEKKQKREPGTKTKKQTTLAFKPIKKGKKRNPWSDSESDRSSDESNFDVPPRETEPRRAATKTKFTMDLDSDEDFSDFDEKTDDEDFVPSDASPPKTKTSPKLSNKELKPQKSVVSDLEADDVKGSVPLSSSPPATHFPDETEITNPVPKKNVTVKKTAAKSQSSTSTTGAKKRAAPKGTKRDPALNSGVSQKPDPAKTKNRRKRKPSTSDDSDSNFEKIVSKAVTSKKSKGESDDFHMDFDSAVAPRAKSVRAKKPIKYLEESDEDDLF

SMILES	Activity [1]	IC50 [2] [nM]	inhibition [3] [%]	IC50 [4] [nM]	IC50 [5] [nM]	Activity [6]	IC50 [7] [nM]	inhibition [8]	inhibition [9] [%]
COc1cc([C@@H]2c3cc4c(cc3[C@@H](O[C@@H]3O[C@@H]5CO[C@@H](C)O[C@H]5[C@H](O)[C@H]3O)[C@H]3COC(=O)[C@H]23)OCO4)cc(OC)c1O [ETOPOSIDE]	Active	1060	45.6	2800	1290	Active	10000	–	–
CCCCNCC(O)COc1cc(OCCc2cccc(Cl)c2)c2c(=O)c3ccccc3oc2c1 (centres undefined)	–	2280	16.6	1720	380	–	2560	Active	46.2
